# Casp6 inh: blocks human caspase-6 cleavage activity; purified caspase-6, Z-VEID-R110 cleavage fluorescence; inhibition, % at 12.5 µM; actives 0.53% (n = 350,000);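 active means mean inhibition across replicates at least about 35%, with every replicate also reaching that limit, limit read from the data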;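 further: 0% = median of neutral control wells and 100% = no fluorescence left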
# esBAF inh: SWI/SNF esBAF complex inhibition; mouse ES cells, Bmi1-luciferase knock-in reporter, 24 h; 100% = twice the neutral-well signal; actives 2% (n = 350,000); reporter increase, % at 12.5 µM; in the data active means activation above about 40%;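 further: 0% = median of the plate's neutral control wells and 100% = double that signal; a rise in the Bmi1 reporter signal indicates esBAF inhibition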
# NSD2 HMT inh: NSD2 (human) methyltransferase inhibition; O96028; NSD2 peptide methylation, AlphaScreen, 120 min; inhibition, % at 12.5 µM; actives 0.54% (n = 310,000); in the data active means inhibition above about 50%
# Wnt act: activates Wnt/beta-catenin signaling in a reporter cell assay; actives 1.2% (n = 300,000); AID 743398; activation, % at 9.35 µM; activator, plate reader; in the data active means activation above about 30%, passing the limit was not always enough;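 further: 0% = neutral control wells and 100% = positive control wells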
# MITF TRPM1 HTS: activators of MITF-driven TRPM1 promoter activity in SK-MEL-5 cells | SK-MEL-5 TRPM1-promoter luciferase, 24 h; % of positive control, neutral wells = 0 | actives 0.75% (n = 300,000) | activation, % at 12.5 µM;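 active means mean activation of at least 80% with every replicate also reaching 80%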;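 further: 0% = neutral control wells and 100% = parthenolide positive control wells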
# XiGFP reactiv: reactivates the inactive X chromosome in mouse fibroblasts. actives 0.055% (n = 360,000). activation, % at 7.58 µM. XiGFP mouse fibroblasts, % GFP-positive cells imaging, 3 d; cells co-treated with 5-aza-dC sensitizer; scaled so ellipticine positive control = 100%;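 active means mean normalized replicate activation at least 10% and every replicate at or above 10%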;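 further: 0% = median of on-plate neutral control wells and 100% = ellipticine 6 µM median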
#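 Material: SV40-immortalized XiGFP fibroblast cells, line 68-5-11 | Buffer or medium: DMEM containing 5-aza-dC | Dosing: One concentration, pinned | Times: 3 d treatment, 15 min room-temperature fixation | Controls: Ellipticine 6 µM positive control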
# AlphaScreen art: counter-screen for NSD2 inhibitors: AlphaScreen artifacts. AlphaScreen artifact counterscreen, preloaded methylated H4 peptide. AID 1053174. shares compounds with NSD2 HMT inh. AC35, µM (highest dose often 10 µM), for the others: at the highest dose activity change, negative = signal loss. actives 9.4% (n = 1,500); call rule not given here
# Active calls of the source: *; ? = inconclusive; / = no result shown; ! = repeats disagree. A selection: hits, their analogues and other compounds. The true share with any hit is near 3%.
SMILES,Casp6 inh,esBAF inh,NSD2 HMT inh,Wnt act,MITF TRPM1 HTS,XiGFP reactiv,AlphaScreen art
O=C(C[C@H]1CC[C@H]2[C@@H](COC[C@H](O)CN2C(=O)Nc2ccc(C(F)(F)F)cc2)O1)NC1Cc2ccccc2C1,2.3,-1.1,/,/,/,0.0,/
Cc1c(C(=O)N2CCCC(C(F)(F)F)C2)oc2ccccc12 (configuration not stated),1.3,8.5,2.0,-1.0,29.2,0.1,/
CC(=O)c1ccc(N(CC(=O)NCCc2ccccc2)C(=O)c2csnn2)cc1,0.5,11.3,70.4*,-1.3,8.3,0.0,-0.9%
CC(C)C#Cc1ccc2c(c1)O[C@H](CN(C)C(=O)c1cccc(F)c1)[C@H](C)CN([C@@H](C)CO)S2(=O)=O,-2.2,-5.7,/,/,/,-0.5,/
CCOC(=O)C1CCN(c2ccc(Cl)nn2)CC1,-2.5,/,-1.7,0.7,4.8,-0.1,/
CC(=O)Nc1ccc2nc(NC(=O)c3cccs3)sc2c1,3.6,-34.1,-1.9,0.2,36.3,-0.1,/
CN(C)c1cccc2c(S(=O)(=O)Nc3ccccn3)cccc12,/,-0.7,57.8*,1.5,/,/,-2.7%
COCCNC(=O)c1ccc(CN2CCc3ccccc3C2)cc1,2.0,-3.2,55.8*,-3.1,12.1,0.0,-3.7%
C[C@H](CO)N1C[C@H](C)[C@@H](CN(C)Cc2ccc3c(c2)OCO3)OCc2ccccc2-c2c(n(C)c3ccccc23)C1=O,/,/,/,/,/,-0.3,/
Cc1noc(C)c1S(=O)(=O)N1CCN(S(=O)(=O)c2ccccc2C#N)CC1,-1.0,4.7,106.8*,-2.0,3.3,0.3,-1.2%
CCCCn1cnc2c(=S)nc(N)[nH]c21,-5.7,-9.8,56.9*,-1.3,0.1,-0.1,2.7%
COc1ccc(NC(=O)CCS(=O)(=O)c2ccc(OC)cc2)cc1,/,/,-1.3,/,-3.6,/,/
CCOC(=O)Cc1csc(NC(=O)Nc2ccc(Cl)cc2)n1,-0.9,/,-4.1,3.2,-1.3,0.3,/
COC1=C(Nc2ccc(OC)cc2)C(=O)c2ccccc2C1=O,/,/,65.6*,?,-27.4,-0.2,5.5µM*
O=C(CSc1ccc(-c2cccnc2)nn1)N1CCCC1,1.3,/,52.5*,1.6,8.5,0.1,2.2%
Cc1ccc(S(=O)(=O)CC(=O)c2ccccc2)cc1,/,/,-3.3,/,15.0,/,/
CO[C@H]1CN(C)C(=O)c2ccc(NC(=O)Nc3ccccc3F)cc2OC[C@@H](C)N(C(C)=O)C[C@@H]1C,0.0,2.8,/,/,/,0.4,/
Cc1ccc(-n2nc3c(=O)n(CC(=O)NCc4ccccc4)nc(C)c3c2C)cc1,-0.3,2.0,79.7*,-1.0,-17.6,0.1,-1.2%
C[C@H](CO)N1C[C@H](C)[C@H](CN(C)C(=O)C2CCCCC2)Oc2ncc(C#CC(C)(C)O)cc2C1=O,/,2.1,/,/,/,-0.4,/
CCCN(C)C[C@H]1Oc2cc(C#C[C@H](C)O)ccc2S(=O)(=O)N([C@@H](C)CO)C[C@H]1C,1.2,-5.1,/,/,/,-0.6,/
O=C(CN(C(=O)c1csnn1)c1cccc2ccccc12)NCc1ccccc1,-0.7,15.3,96.5*,-0.4,-5.0,0.1,0.9%
COc1cccc(-c2ccc([C@@H]3[C@@H](CO)N4C(=O)CN(C(=O)CN5CCOCC5)C[C@H]34)cc2)c1,-0.8,/,/,/,/,0.0,/
CCCNC(=O)N1CCC2(CC1)CN(C(=O)NC(C)C)[C@@H](CO)c1c2c2ccc(OC)cc2n1C,-1.7,/,/,/,/,0.2,/
CCc1ccc2cccc3c2c1N=CN3C,60.8*,-7.8,112.5*,0.5,/,0.1,0.3%
CC(=O)c1ccc(NC(=O)CC2Nc3cccc4cccc(c34)NC2=O)cc1 (configuration not stated),8.8,/,78.2*,-0.5,-5.5,0.3,-4.9%
SMILES,Casp6 inh,esBAF inh,NSD2 HMT inh,Wnt act,MITF TRPM1 HTS,XiGFP reactiv,AlphaScreen art
COc1ccc(NS(=O)(=O)NC(=O)c2c(C)n(C)c3ccccc23)cc1,-3.9,-3.1,8.1,8.8,-4.3,0.2,/
CS(=O)(=O)N1C[C@@H]2N[C@H](C1)C2c1ccc(-c2ccc(F)cc2)cc1 (some centres not stated),/,/,/,/,/,0.5,/
CC(=O)N(C)c1ccc(N=Nc2c(C)[nH]n(C(N)=S)c2=O)cc1,1.3,/,79.9*,51.0*,31.6,0.0,-5.6%
O=C(C[C@@H]1CC[C@@H]2[C@H](COC[C@H](O)CN2C(=O)C2CC2)O1)NCc1ccccc1Cl,-0.1,-1.5,/,/,/,0.4,/
O=C1c2cccc(Sc3ccccc3)c2C(=O)c2c(Sc3ccccc3)cccc21,10.1,/,75.6*,1.6,/,-0.1,-16.6%
COc1ccc(NC2=CC(c3ccccc3)N(c3ccc(OC)cc3)C2=O)cc1 (configuration not stated),0.8,/,-2.4,11.8,/,0.0,/
COc1cc2c(C#N)c(N3CCCC3)nc(N)c2c(N)n1,96.4*!,9.4,68.5*,0.8,-0.7,0.3,-2.5%
CCOC(=O)C1=C(COC(=O)c2ccc([N+](=O)[O-])s2)NC(=O)NC1C (configuration not stated),89.4*,-8.5,103.6*,-1.2,-60.7,-0.5,0.2%
O=c1oc2ccccc2cc1-c1csc(NN=C2CCCC2)n1,/,/,2.1,/,34.3,0.0,/
Cc1cccc(NC(=O)CN(C)S(=O)(=O)c2ccc(Cl)cc2)n1,/,/,1.3,/,5.8,/,/
C[C@H](NC(=O)C[C@H]1CC[C@@H](NC(=O)Nc2ccc3c(c2)OCO3)[C@@H](CO)O1)c1ccccc1,-1.9,5.2,/,/,/,0.8,/
Cc1c(C)c2cc(Cl)c(O)c(CN(C)C)c2oc1=O,/,-2.7,118.7*,-1.9,-9.4,/,-2.0%
Cc1ccc(S(=O)(=O)N[C@H]2CC[C@@H](CCn3cc(-c4cccc(F)c4)nn3)O[C@@H]2CO)cc1,-0.3,8.2,/,/,/,-0.1,/
COc1ccc(C(C(=O)NC(C)(C)C)N(C(=O)CCC(=O)Nc2cc(C)on2)c2ccccc2F)cc1 (configuration not stated),6.5,-7.1,77.3*,-1.2,-2.3,0.4,-0.2%
Cc1ccc(C(=O)Nc2ccc(CC(=O)O)cc2)o1,/,-14.3,126.2*,/,-8.2,/,-3.1%
COc1ccc(NC(=O)Nc2cccc3c2O[C@H](CN(C)C(=O)Nc2c(C)noc2C)[C@@H](C)CN([C@@H](C)CO)C3=O)cc1,-1.7,6.2,/,/,/,-0.1,/
Nc1nc(CSCCO)nc(Nc2ccccc2)n1,/,21.3,1.6,/,1.9,/,/
Nn1c(SCc2ccc(F)cc2)nnc1-c1ccccn1,-6.0,/,-3.0,22.4,/,0.0,/
Cc1ccccc1S(=O)(=O)N1CCCCN2[C@@H](CO)[C@@H](c3ccc(-c4cncnc4)cc3)[C@@H]2C1,1.9,/,/,/,/,-0.1,/
